ABHD4 inh: inhibitors of mouse ABHD4; Q8VD66; inhibition, % at 8.92 µM; purified mABHD4, FP-Rh probe fluorescence polarization; actives 0.54% (n = 370,000);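 active = inhibition exceeding the mean over every tested compound plus 3 SD, cut at about 30% in these data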
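Doses – 8.92 µM, single dose · Material – wild-type mouse ABHD4 protein · Replication – single well per compound (singlicate) · Measure – percent inhibition of probe binding, normalized to plate controls · Schedule – 45 min compound pre-incubation plus 60 min probe step, 25 °C · Detection – fluorescence polarization with parallel and perpendicular emission, 525/598 nm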
PAD4 inh: inhibitors of human PAD4; Q9UM07; recombinant PAD4, RCA probe fluorescence polarization; inhibition, % at 6.36 µM; actives 0.41% (n = 330,000); AID 485272;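 active = percent inhibition above a cutoff equal to the mean of all tested compounds plus 3 SD, cut at about 15% in these data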
PRMT1 inh: inhibitors of human PRMT1; Q99873; inhibition, % at 2.79 µM; recombinant PRMT1, activity-based probe fluorescence polarization; AID 652257; actives 1.3% (n = 370,000);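 active = inhibition above about 21% made by adding two undisclosed values, limit read from the data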
SIAE inh: blocks human sialic acid acetylesterase | inhibition, % at 9.66 µM | AID 1053197 | Q9HAT2 | actives 0.69% (n = 370,000) | SIAE FP-Rh probe binding, fluorescence polarization;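 active = inhibition above a cutoff: mean of compounds within the control limits plus 3 SD of those, cut at about 17% in these data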
Target sequence (Q9HAT2 whole entry, looked up): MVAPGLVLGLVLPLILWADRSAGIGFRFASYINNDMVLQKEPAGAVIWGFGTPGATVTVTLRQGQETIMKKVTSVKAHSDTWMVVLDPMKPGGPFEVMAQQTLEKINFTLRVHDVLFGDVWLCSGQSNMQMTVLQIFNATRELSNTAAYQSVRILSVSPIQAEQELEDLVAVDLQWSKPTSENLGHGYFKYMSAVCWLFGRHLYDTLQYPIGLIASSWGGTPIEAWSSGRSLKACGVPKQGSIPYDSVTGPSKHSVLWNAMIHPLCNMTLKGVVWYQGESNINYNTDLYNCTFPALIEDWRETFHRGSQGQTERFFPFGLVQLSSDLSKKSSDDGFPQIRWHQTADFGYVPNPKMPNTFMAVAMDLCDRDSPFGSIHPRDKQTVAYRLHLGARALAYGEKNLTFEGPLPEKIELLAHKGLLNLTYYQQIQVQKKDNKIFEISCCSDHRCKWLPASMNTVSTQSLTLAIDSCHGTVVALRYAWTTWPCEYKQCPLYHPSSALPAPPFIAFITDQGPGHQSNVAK
TCR CD3 inh: human TCR-CD3 binding inhibition; TAMRA-labeled TCR probe fluorescence, biochemical; inhibition, % at 9.4 µM; actives 0.37% (n = 360,000); AID 651800; in the data active = inhibition above about 19%;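 note: recombinant mutant TCR 2C K166C tagged with TAMRA read by polarization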
HTRA1 inh: inhibitors of human serine peptidase HTRA1; recombinant HTRA1, FP-rhodamine activity-based probe, fluorescence polarization; AID 504803; actives 0.5% (n = 340,000); Q92743; inhibition, % at 5.96 µM; in the data active = inhibition above about 36%
PRMT1 inh conf: confirmation of human PRMT1 inhibitors; shares compounds with PRMT1 inh; recombinant His-PRMT1, activity-based probe fluorescence polarization; inhibition, % at 2.79 µM; actives 42% (n = 3,300);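 active = mean inhibition across replicates above the hit cutoff derived for the earlier primary screen, cut at about 22% in these data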
Of the large screens only hits and unclear results are named; the others gave an inactive call (follow-up assays come after a bar, where shown). Shown are actives, neighbours in structure and some others; about 2.9% of the full set was active somewhere.

O=c1[nH]c2c(s1)C=Nc1ccccc1N2	PRMT1 inh 69 | PRMT1 inh conf 85
CC(C)c1ccc(NC(=O)C(c2ccccc2)N2CCN(C=O)CC2)cc1 (centres undefined)	none
CC(C)(CCC(=S)N1CCOCC1)C1CCCCC1	PRMT1 inh 37 | PRMT1 inh conf inactive
C=CCc1cccc2cc(C(=O)NNC(=O)c3ccncc3)c(=O)oc12	PRMT1 inh 27 | PRMT1 inh conf 26
CC[N+]1(C)CCC(O)(c2ccc(OC)cc2)C(C(=O)c2ccc(OC)cc2)C1 (centres undefined)	PRMT1 inh 26 (no result: PAD4 inh) | PRMT1 inh conf inactive
Cc1ccc(CNC(=O)c2c(-c3ccccc3Cl)noc2C)cc1	none
COC(=O)[C@]12C[C@H](CC(=O)N3CCSCC3)C(=O)N(Cc3ccc4c(c3)OCO4)C1=C[C@H](COCc1ccccc1)O[C@@H]2C	none (no result: PAD4 inh, HTRA1 inh)
COc1ccc(N2C(=O)CSC23C(=O)Nc2ccccc23)cc1OC (centres undefined)	none
COc1ccc(NS(=O)(=O)c2ccc(F)c(Cl)c2)cn1	PRMT1 inh 37 | PRMT1 inh conf inactive
O=C1CC(c2ccccc2)c2cc(O)ccc2O1 (centres undefined)	none
Cc1ccc(NC2=C/C(=N/S(=O)(=O)c3cccs3)c3ccccc3C2=O)cc1C	none
CC(C(=O)NCC(=O)Nc1ccc(F)c(F)c1F)N1CCN(c2ccc(O)cc2)CC1 (centres undefined)	PRMT1 inh 28 | PRMT1 inh conf inactive
CN1Cc2c(N)cccc2C(c2ccccc2)C1 (centres undefined)	PRMT1 inh 44 | PRMT1 inh conf inactive
CC(=O)OCC(=O)N1CCN(C(=O)C(=O)c2cccc(C(F)(F)F)c2)CC1	none (no result: PAD4 inh, HTRA1 inh)
O=C(C=Cc1ccco1)c1cc(Cl)ccc1O	none (no result: PAD4 inh)
O=C(NCc1ccccc1)C1Nc2ccc(OC(F)(F)F)cc2C2C=CCC12 (centres undefined)	none
Cc1ccc2c(c1)C(CS(=O)(=O)NCC(C)C)NC2 (centres undefined)	none (no result: PAD4 inh, TCR CD3 inh, HTRA1 inh)
Cc1c(Cc2ccc3c(c2)OCO3)sc(NC(=O)C2CC2)c1C(N)=O	PRMT1 inh 30 | PRMT1 inh conf inactive
Cc1ccccc1C1CCC2(CC1)CCN(CC[C@@H](O)c1ccccc1)C2=O (some centres undefined)	none (no result: PAD4 inh, TCR CD3 inh, HTRA1 inh)
CC(C)[C@@H]1OC(=O)[C@@H]2CCCN2C(=O)[C@H](C)OC(=O)[C@H](C)[C@@H](C(C)C)NC(=O)[C@@H]2CCCN2C(=O)[C@H]([C@H](C)Cc2ccccc2)NC(=O)[C@@H]2CCCN2C(=O)[C@@H](C(C)C)N(C)C1=O	none (no result: PAD4 inh, TCR CD3 inh, HTRA1 inh)
CC(C)NC(=O)c1sc2nc(-c3cccs3)cc(-c3cccs3)c2c1N	PRMT1 inh 30 (no result: HTRA1 inh) | PRMT1 inh conf inactive
O=C(c1cccs1)N1CC[C@H]2[C@H](CCCN2Cc2ccc(F)cc2)C1	none (no result: PAD4 inh, TCR CD3 inh, HTRA1 inh)
C=CCN1C(=O)[C@@H](CC(=O)NCCCN2CCCC2=O)[C@]2(C(=O)OC)CCCCC=C12	none (no result: PAD4 inh, TCR CD3 inh, HTRA1 inh)
NC(Cc1ccc(O)c([N+](=O)[O-])c1)C(=O)O (centres undefined)	none
O=C(C1CCCN1S(=O)(=O)c1cccc([N+](=O)[O-])c1)N1CCN(c2ccccc2)CC1 (centres undefined)	none (no result: PAD4 inh, TCR CD3 inh, HTRA1 inh)
CO[C@@]1(NC(=O)C2SC(=C(C(N)=O)C(=O)O)S2)C(=O)N2C(C(=O)O)=C(CSc3nnnn3C)CS[C@@H]21 (some centres undefined)	PRMT1 inh 37 | PRMT1 inh conf inactive
CC(C)c1nnc(SCC(=O)NCCC2=CCCCC2)n1N	PRMT1 inh 34.4 | PRMT1 inh conf 39.2
O=C1OC(c2ccc(Cl)cc2)=N/C1=C\C=C\c1ccco1	PRMT1 inh 39.3 | PRMT1 inh conf inactive
COC(=O)c1cc2c(c3c4ccccc4n(S(=O)(=O)c4ccc(OC)cc4)c13)C(=O)N(Cc1ccco1)C2	none (no result: PAD4 inh, HTRA1 inh)
CC(=O)N[C@@H]1C[C@@H]2O[C@H](CO)CC[C@@H]2O[C@@H]1CCc1ccc(-c2ccc(F)cc2)cc1	none (no result: PAD4 inh, TCR CD3 inh, HTRA1 inh)
O=[N+]([O-])c1ccccc1-c1ccc(C(=S)N2CCCC2)o1	PRMT1 inh 39.5 | PRMT1 inh conf inactive
O=C(O)/C=C/C(=O)Nc1ccccc1-c1ccccc1NC(=O)/C=C/C(=O)O	PRMT1 inh 53 | PRMT1 inh conf 26
C[C@H](O)[C@@H]1C(=O)N2CCc3c([nH]c4cccc(-c5ccccc5)c34)[C@@H]2C[C@@H]1N(C)C(=O)c1ccccc1	none (no result: PAD4 inh, HTRA1 inh)
S=C(Nc1cccc(Cl)c1)OCCN1CCCC12CCC(c1ccccc1)CC2 (centres undefined)	PRMT1 inh 43.5 (no result: PAD4 inh, TCR CD3 inh, HTRA1 inh) | PRMT1 inh conf 58.1
Cc1cc2nc(-c3ccc(SCc4ccc(C(=O)O)cc4)nc3)[nH]c2cc1C	PRMT1 inh 26 | PRMT1 inh conf 22
Cc1ccc(-c2cccc(NC(=O)C3C4C=CC(C4)C3C(=O)O)c2)o1 (centres undefined)	PRMT1 inh 53.6 | PRMT1 inh conf inactive
COc1ccc2c(c1)CSC(c1ccccc1)C2=O (centres undefined)	PRMT1 inh 53 (no result: PAD4 inh) | PRMT1 inh conf 30
Oc1ccc(CNc2ccccc2C(F)(F)F)c2cccnc12	PRMT1 inh 47 (no result: PAD4 inh, TCR CD3 inh, HTRA1 inh) | PRMT1 inh conf 33
CCOC(=O)N1CCN(C(=O)C[C@H]2C[C@@]3(C(=O)OC)C(=C[C@H](C(C)C)O[C@@H]3C3CC3)N(Cc3cccc4ccccc34)C2=O)CC1	none (no result: PAD4 inh, TCR CD3 inh, HTRA1 inh)
Cc1cccc(S(=O)(=O)c2c(N)n(Cc3ccco3)c3nc4ccccc4nc23)c1	none
O=C(CN1C(=O)S/C(=C\c2cccs2)C1=O)Nc1ccc(O)cc1C(=O)O	PRMT1 inh 32 | PRMT1 inh conf inactive
Oc1ccc2ccccc2c1CNc1cnc2ccccc2c1	PRMT1 inh 43 | PRMT1 inh conf 29
CN(CC(=O)Nc1ccc(F)cc1)C(=O)CSc1nc2ncc(Cl)cc2[nH]1	none
NC(=O)CSCc1nc2ccccc2s1	PRMT1 inh 27 | PRMT1 inh conf inactive
Cc1ccc(CN(CC2CCCO2)C(=O)CN2C(=O)C(C(C)C)Oc3ccccc32)o1 (centres undefined)	PRMT1 inh 32 | PRMT1 inh conf inactive
Cc1ccc(NC(=O)CSc2ncn(-c3ccccc3)n2)cc1C	none
CC1CC1C(=O)Nc1nc(-c2cccs2)c(-c2cccs2)s1 (centres undefined)	PRMT1 inh 27 | PRMT1 inh conf inactive
COC(=O)CN(C#N)c1nc(NCc2ccccc2)nc(OC)n1	PRMT1 inh 64 (no result: PAD4 inh) | PRMT1 inh conf inactive
CCOC(=O)c1ccc(/[N+]([O-])=C/c2ccccc2)cc1	PRMT1 inh 25 | PRMT1 inh conf inactive
CCOC(=O)c1c(C)nc(SCC(N)=O)c(C#N)c1-c1ccccc1	PRMT1 inh 35 | PRMT1 inh conf inactive
CCOC(=O)C1=C(C)Nc2ccccc2S1	PRMT1 inh 31 | PRMT1 inh conf inactive
CC(=O)c1ccc(NC(=O)N2CCN(c3cccc(Cl)c3)CC2)cc1	none
Cc1ccccc1Cn1cnc2c(cnn2C(C)(C)C)c1=O	none
C[C@H]1COc2cc(Br)ccc2S(=O)(=O)N1Cc1cn(Cc2ccccc2)nn1	none (no result: PAD4 inh, TCR CD3 inh, HTRA1 inh)
COc1ccc(CNC(=O)O[C@H]2CC[C@@]34CCCN3C(=O)CCC[C@H]4C2)cc1	none (no result: PAD4 inh, TCR CD3 inh, HTRA1 inh)
CCOC(=S)SCC(=O)Nc1nc(C)c(C)s1	PRMT1 inh 50.5 | PRMT1 inh conf 38.7
CC(=O)Nc1ccc(C(=O)N/N=C/c2ccccc2OCc2ccccc2)cc1	none
NC(=O)c1ccccc1NC(=O)CSC1=NCCS1	PRMT1 inh 27 | PRMT1 inh conf 53
COc1ccc(S(=O)(=O)/N=C2/NC(=O)/C(=C/c3ccco3)S2)cc1	PRMT1 inh 47 | PRMT1 inh conf inactive

Compound activity deposited in PubChem by The Scripps Research Institute Molecular Screening Center.
